Conditions in all cases: read-out: IZ
Experiment [1] relates to Candida albicans. In words: Antifungal activity against Candida albicans UPCC 2168 replicate 2 assessed as clearing zone at 30 ug after 24 to 48 hrs. It is filed as functional. The method, boiled down: (§1)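 Yeast is suspended in 0.1% peptone water, and 0.1 mL is spread on glucose yeast peptone agar with a GYP overlay at 45 °C. Three 10 mm wells per plate each get 200 µL of sample in 95% EtOH. Plates are incubated at room temperature and observed after 24–48 h. The mean clearing-zone diameter is recorded in mm.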

Experiment [2] has as its system Trichophyton mentagrophytes. Description: Antifungal activity against Trichophyton mentagrophytes UPCC 4193 replicate 2 assessed as clearing zone at 30 ug after 3 to 5 days.
For experiment [3], the system named is Pseudomonas aeruginosa. Description: Antibacterial activity against Pseudomonas aeruginosa UPCC 1244 replicate 1 assessed as clearing zone at 30 ug after 24 to 48 hrs. It counts as functional. The procedure, abridged:
(§2)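 Agar well diffusion. 0.1 mL of bacterial suspension in 0.1% peptone water is spread on prepoured nutrient agar and overlaid with melted NA cooled to 45 °C. Three equidistant 10 mm wells each receive 200 µL of sample in 95% EtOH. Plates are incubated at room temperature and read at 24–48 h. Clearing-zone diameters are measured in mm and averaged.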

Experiment [4] relates to Trichophyton mentagrophytes. Description: Antifungal activity against Trichophyton mentagrophytes UPCC 4193 replicate 1 assessed as clearing zone at 30 ug after 3 to 5 days.
The test system of experiment [5] is Candida albicans. Description: Antifungal activity against Candida albicans UPCC 2168 replicate 3 assessed as clearing zone at 30 ug after 24 to 48 hrs. It is filed as functional. The procedure, abridged:
as §1

The test system of experiment [6] is Trichophyton mentagrophytes. Description: Antifungal activity against Trichophyton mentagrophytes UPCC 4193 replicate 3 assessed as clearing zone at 30 ug after 3 to 5 days.
Experiment [7] deals with Escherichia coli. In words: Antibacterial activity against Escherichia coli UPCC 1195 replicate 1 assessed as clearing zone at 30 ug after 24 to 48 hrs. It counts as functional. The method, boiled down:
as §2

Experiment [8] relates to Escherichia coli. In words: Antibacterial activity against Escherichia coli UPCC 1195 replicate 3 assessed as clearing zone at 30 ug after 24 to 48 hrs. It counts as functional. The method, boiled down: as §2
Experiment [9] concerns Pseudomonas aeruginosa. In words: Antibacterial activity against Pseudomonas aeruginosa UPCC 1244 replicate 2 assessed as clearing zone at 30 ug after 24 to 48 hrs. It is filed as functional. The method, boiled down:
as §2

Experiment [10] deals with Candida albicans. Description: Antifungal activity against Candida albicans UPCC 2168 replicate 1 assessed as clearing zone at 30 ug after 24 to 48 hrs. It is filed as functional. The procedure, abridged:
as §1

For experiment [11], the system named is Pseudomonas aeruginosa. In words: Antibacterial activity against Pseudomonas aeruginosa UPCC 1244 replicate 3 assessed as clearing zone at 30 ug after 24 to 48 hrs. It is filed as functional. The method, boiled down: as §2
The test system of experiment [12] is Escherichia coli. In words: Antibacterial activity against Escherichia coli UPCC 1195 replicate 2 assessed as clearing zone at 30 ug after 24 to 48 hrs. It is filed as functional. The method, boiled down:
as §2

Another experiment deals with Bacillus subtilis. Description: Antibacterial activity against Bacillus subtilis UPCC 1149 replicate 1 assessed as clearing zone at 30 ug after 24 to 48 hrs. It counts as functional. The method, boiled down: as §2
The test system of the next experiment is Staphylococcus aureus. Description: Antibacterial activity against Staphylococcus aureus UPCC 1143 replicate 1 assessed as clearing zone at 30 ug after 24 to 48 hrs. It counts as functional. The method, boiled down: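 Agar well diffusion. Microbe suspended in 0.1% peptone water; 0.1 mL spread on prepoured nutrient agar, overlaid with melted medium cooled to 45 °C. Three 10 mm wells per plate, 200 µL sample in 95% EtOH per well. Incubated at room temperature and read at 24–48 h. Clearing-zone diameter measured in mm.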

`CC[C@@H]1O[C@H]1/C=C1/C(=O)C=C[C@@]1(O)CCCC[C@@H]1CCC(=O)O1`: the zone of inhibition at 30 µg/disc in the experiment on Candida albicans [1] was 13 mm; in [2], 12 mm; in the experiment with Pseudomonas aeruginosa [3], 12 mm; in experiment [4], 12 mm; in the experiment on Candida albicans [5], 13 mm; in experiment [6], 12 mm. Further, the zone of inhibition at 30 µg/disc amounted to 12 mm with Escherichia coli [7]; 12 mm in the experiment with Escherichia coli [8]; 12 mm with Pseudomonas aeruginosa [9]; 13 mm in the experiment on Candida albicans [10]; 12 mm in the experiment on Pseudomonas aeruginosa [11]; 12 mm in the experiment on Escherichia coli [12].
In the case of `C/C=C/C(=O)C[C@H]1C(=O)C=C[C@@]1(O)CCCC[C@@H]1CCC(=O)O1`, the zone of inhibition at 30 µg/disc with Candida albicans [1] was determined as 13 mm; in experiment [2] it was 13 mm; in the experiment with Pseudomonas aeruginosa [3] it was 12 mm; in experiment [4], 13 mm; with Candida albicans [5] it was 13 mm; in experiment [6], 13 mm. Besides, the zone of inhibition at 30 µg/disc in the experiment with Escherichia coli [7] was 12 mm; with Escherichia coli [8], 12 mm; with Pseudomonas aeruginosa [9] it was 12 mm; with Candida albicans [10], 13 mm; in the experiment on Pseudomonas aeruginosa [11], 12 mm; with Escherichia coli [12], 12 mm.
For `O=C(N[C@H](CO)[C@H](O)c1ccc([N+](=O)[O-])cc1)C(Cl)Cl` [CHLORAMPHENICOL], the zone of inhibition at 30 µg/disc in the experiment on Pseudomonas aeruginosa [3] amounted to 14 mm; with Bacillus subtilis, 20 mm; in the experiment on Escherichia coli [7] it was 23 mm; in the experiment on Staphylococcus aureus it was 25 mm.

For the origin of these results see ChEMBL document CHEMBL1149834, “Chromomoric acid derivatives from Tectona philippinensis” (2008).
